Screening results as filed in PubChem.
EphB4 ephrin blk: blocks human EphB4 binding to ephrin-B2 | P54760 | EphB4 LBD / TNYL-RAW-Alexa532 peptide, fluorescence polarization | inhibition, % at 7 µM | 0.15% of 97,000 active | AID 720;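 active means inhibition above the screen-wide mean inhibition plus 3 SD, cut at about 15% in these data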;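 further: 0% = DMSO wells and 100% = excess unlabeled TNYL-RAW peptide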
DAT uptake mod: changed human dopamine transporter uptake under cocaine IC80; LLC-PK1 hDAT cells, [14C]-dopamine uptake with cocaine IC80; actives deviate in either direction; B-score at 10 µM; 1.3% of 110,000 active;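 active means Z score or B-score, a plate-position-corrected score, falls beyond the plate's 99.7% confidence bounds, in either direction; inactive means both scores lie inside the 99.7% bounds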;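 further: scored against the spread of the other compound wells on the same plate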
HIV Rev-RRE inh: HIV Rev-RRE protein-RNA interaction inhibition. P05866. Rev peptide-RRE RNA binding, FRET. inhibition, % at 8 µM. 0.79% of 97,000 active;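 active means inhibition above the screen-wide mean plus 3 SD, cut at about 35% in these data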;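 further: 0% = median DMSO wells and 100% = median Neomycin B control wells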
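Test system – labelled RRE RNA duplex and labelled Rev peptide · Reagent – labelled Rev peptide · Doses – one concentration, 8 µM nominal · Incubation – 5 + 15 min at 25 °C · Signal – FRET fluorescence readout · Read-out basis – % inhibition of FRET ratio versus controls · Control set – DMSO wells as 0% and neomycin B wells as 100% inhibition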
Cav3 T inh: human Cav3.2 channel inhibition, primary screen; B-score at 10 µM; 4% of 100,000 active; Cav3.2-expressing cells, Fluo-4 calcium fluorescence FDSS; active compounds read low; AID 449739;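 active means single-dose well whose peak fluorescence ratio is a statistical outlier from its plate by either plate-standardised score or position-corrected B-score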
Numbers without * were called inactive; / = not tested or not shown; ! = a repeat was not active; [ ] = another dose, or the depositor's remark. An excerpt weighted towards active compounds, which were near 5.4% of everything screened.

SMILES	EphB4 ephrin blk	DAT uptake mod	HIV Rev-RRE inh	Cav3 T inh
CCCCOc1ccccc1NC(=O)CC1SC(=NCC)N(CC)C1=O (stereo unspecified)	0	0.0055	11	-3.6
O=C1Nc2ccc([N+](=O)[O-])cc2C1(O)N1CCCCCC1 (stereo unspecified)	6	0.56	3	1.8
CSc1cccc(NS(=O)(=O)c2ccc(F)cc2)c1	6	-0.97	3	-7*
COc1ccccc1S(=O)Cc1ccc(C(=O)NCCc2ccc(Cl)cc2)o1 (stereo unspecified)	0	1.5	8	-0.81
CCc1ccc(-c2nc(CN3CCC(C(=O)NCc4ccc(F)cc4)CC3)c(C)o2)cc1	9	-0.51	-1	-7.3*
O=S(=O)(NCc1ccco1)c1ccc(S(=O)(=O)N2CCCCC2)cc1	2	-0.9	4	-1.1
Cc1ccc(C(=O)CSc2nnnn2C(C)C)c(C)c1	-8	1.1	2	-1.7
CN1CC=C2C(C#N)=C(N)C(C#N)(C#N)C(Cc3ccccc3)C2C1 (stereo unspecified)	0	-0.45	72*	-0.0043
Cc1n[nH]c(C)c1S(=O)(=O)N(CC(=O)N1CCc2ccccc21)c1ccc(C(C)C)cc1	2	0.42	15	3*
CCN(C(=O)c1cnc(N2CCN(c3ncccn3)CC2)c2ccccc12)c1cccc(Cl)c1	-2	2.2*!	0	-6.6*
CCN(CC)c1ccc2c(Cl)c(Br)c(=O)oc2c1	-10	0.54	26	-6.4*
O=C(CSc1nnc2n(C3CCCC3)c(=O)c3ccccc3n12)N1CCCCCC1	4	2.2	10	-0.66
CCOC(=O)C1=C(C)N=c2s/c(=C/c3ccco3)c(=O)n2C1c1cccc(OC)c1 (stereo unspecified)	1	0.77	15	-2.4
CNS(=O)(=O)c1cccc(C(=O)OCc2cc(Cl)cc3c2OCOC3)c1	6	0.013	12	-4.2*
O=C1Nc2ccc(Br)cc2C1=Nc1ccc(-c2nnc3n2CCCCC3)cc1	-4	/	3	/
COc1ccccc1/C=C1\S/C(=N/NC(=O)c2cccc(Br)c2)NC1=O	-3	-0.32	9	-4.2*
CCOC(=O)N1CCN(C(=O)c2ccc(C#CC3(O)CCCCC3)cc2)CC1	-5	1.1	-4	0.65
CCOC(=O)c1c(N2C(=O)C3C4C=CC(O4)C3C2=O)sc2c1CCCC2 (stereo unspecified)	-3	/	-1	/
O=C(CN1CCN(S(=O)(=O)c2ccccc2)CC1)Nc1ccc2c(c1)OCO2	-4	-0.048	4	-0.41
CCSc1ncc(Cl)c(C(=O)N(Cc2ccc(N(C)C)cc2)C2CCS(=O)(=O)C2)n1 (stereo unspecified)	1	0.43	-3	3.5*
COC(=O)CC1c2ccccc2S(=O)(=O)N1Cc1ccccc1 (stereo unspecified)	/	0.063	/	0.12
CCOc1ccc2[nH]c(=O)c(CN(Cc3cccs3)C(CC)c3nnnn3C(C)(C)CC)cc2c1 (stereo unspecified)	/	0.35	/	-6.2*
CC(C)N(CCc1ccncc1)C(=O)Nc1ccc(Cl)c(Cl)c1	-9	-1	7	0.26
COC(=O)Cc1c(O)ccn(Cc2cccc3ccccc23)c1=O	0	0.24	12	-0.001
CC(C)C[C@H](NC(=O)c1nc[nH]c1C(=O)N1CCN(c2ccccc2)CC1)C(=O)OCc1ccccc1	/	0.38	/	-0.93
SMILES	EphB4 ephrin blk	DAT uptake mod	HIV Rev-RRE inh	Cav3 T inh
O=C(Nc1ccccc1Cl)C1CCN(Cc2cnn(-c3ccccc3)c2-n2cccc2)CC1	-2	0.23	14	-8.3*
CCOc1ccc(N(CC(=O)N2CC=C(c3ccccc3)CC2)S(=O)(=O)c2c(C)noc2C)cc1	-3	0.58	-2	-4.8*
COc1ccc(CN(CC2CCCO2)C(=O)CN2C(=O)COc3ccccc32)cc1OC (stereo unspecified)	3	-0.8	4	1.4
COc1ccc(C2C3=C(Nc4ncnn42)c2ccccc2CC3)cc1OC (stereo unspecified)	0	0.29	15	0.21
Cc1cccc(N2CCN(c3cccc(C)c3)C2c2cccnc2)c1	2	-2.1	-1	-4.8*
COc1ccc(OCC(O)COc2ccc(C(=O)O)cc2)cc1 (stereo unspecified)	-3	2.7*	4	-0.66
Cc1ccc2[nH]c3c(c2c1)CN(C(=O)CN1CC(C)OC(C)C1)CC3 (stereo unspecified)	1	-0.066	61*	-0.14
CC1CCN(Cc2c(C#N)c3ccccc3n2C)CC1	/	0.49	/	-1.7
COc1ccc(Cl)cc1C(=O)Nc1ccccc1N1CCN(C)CC1	-8	3.5*	3	1.6
CCC(CC)C(=O)Nc1cccc(/C(C)=N/NC(=O)c2ccccc2Cl)c1	-5	0.61	0	-0.77
Cc1nn(-c2ccccc2)c(N2CCCC2)c1/C=N/n1cnc2scc(-c3ccccc3)c2c1=O	5	2.3	5	-5.6*
Cc1ccc(C(=O)Cn2c(C(=O)/C=C/c3ccccc3)nc3ccccc32)cc1	3	0.23	0	0.7
Cc1cccc(-c2nnc(SCC#N)n2-c2cccc(Cl)c2)c1	-4	0.21	2	-1.7
CCc1ccc(NC(=O)CCNS(=O)(=O)c2cccc3nsnc23)cc1	-2	0.26	-3	0.18
Cc1noc(/C=C/N(C)C)c1S(=O)(=O)N1CCCC(C(=O)NCc2ccccc2Cl)C1 (stereo unspecified)	5	/	5	/
CCOC(=O)c1nc2cc3n(c(C)c-2c1C)C(C)C(CC)=C3C (stereo unspecified)	-2	-0.013	5	0.23
O=C(NCCc1c[nH]c2ccccc12)C(=O)NCC1OCCN1S(=O)(=O)c1ccc(Cl)cc1 (stereo unspecified)	/	0.41	/	-7.1*
CCN(CC)S(=O)(=O)c1cccc(-c2nnc(SCCOc3ccc(Cl)cc3)o2)c1	-4	-0.76	9	-7.9*
C=CCOC(=O)C1=C[C@H](c2csc3ccccc23)C[C@H](OCc2ccc(CO)cc2)O1	/	0.8	/	-0.93
O=S(=O)(NCc1ccccc1)c1ccc(S(=O)(=O)N(Cc2ccccn2)C2CCCC2)cc1	0	0.9	15	-4.1*
COC(=O)C1=C(C)N=c2s/c(=C/c3cccs3)c(=O)n2C1c1cccs1 (stereo unspecified)	6	-0.25	6	-0.97
CCOC(=O)Cc1csc(NC(=O)c2ccncc2)n1	-9	0.41	3	-0.24
COc1ccc(NC(=O)C2CCCN(c3c4c(nc5ncnn35)CCC4)C2)cc1OC (stereo unspecified)	5	1.5	10	3.3*
O=C(CCc1nc2cccnc2n1Cc1ccccc1)NCCc1ccc(Cl)cc1	-6	0.6	8	-7.2*
COCCN1C(=O)C(O)=C(C(=O)c2ccco2)C1c1cccc(Oc2ccccc2)c1 (stereo unspecified)	-2	0.016	1	-3.8*
SMILES	EphB4 ephrin blk	DAT uptake mod	HIV Rev-RRE inh	Cav3 T inh
CCCCC1(O)CC(C(F)(F)F)=NN1C(=O)COc1ccccc1 (stereo unspecified)	-4	-0.65	1	-4.2
Cc1cc(C)n(CC(O)CN2c3ccccc3Sc3ccccc32)n1 (stereo unspecified)	3	1.2	-5	-6.3*
COc1ccccc1N1CCN(C(c2ccc(Cl)cc2)c2nnnn2C(C)(C)C)CC1 (stereo unspecified)	-8	0.037	3	-3.8
C/C(=N\OC(=O)c1ccc(F)cc1)c1nccs1	1	-0.13	8	-0.91
O=C(NC1CCCC1)c1ccc(S(=O)(=O)N2CCOCC2)cc1	-7	-0.63	6	0.14
COC(=O)CC/C(O)=C1/C(=N)CC(C)(C)CC1=O	1	0.047	4	0.42
Cc1cc(C)nc(SCc2nnc(SCC(=O)N3CCCc4ccccc43)o2)n1	4	3.3*	1	-0.5
